Data set [1] is described as follows: Cytotoxicity against human TERT immortalized BJ1 cells at 10 uM after 48 hrs by MTT assay relative to control. The class given is cell-based, BJ. The essentials:
(§1)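 hTERT-immortalized BJ1 fibroblasts were grown in DMEM with 10% FCS, 1 mM pyruvate and 4 mM […]. Cells (about 2 × 10^3 per well) were seeded and held 24 h at 37 °C. Compounds were freshly dissolved in DMSO, diluted into medium and left on the cells 48 h. MTT was added for 4 h, then SDS/DMF lysis buffer for 16 h. Absorbance was read at 550 nm and expressed relative to untreated cells (100%).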
(In general: Formazan colour is commonly taken as a measure of viable cells.)

In data set [2] the target is T1, Telomerase reverse transcriptase (Homo sapiens, UniProt O14746). Description: Effect on human TERT expressed in BJ1 cells at 100 uM after 24 hrs by SEAP assay relative to control. As to conditions: BJ.
A short description of data set [3]: Cytotoxicity against human TERT immortalized BJ1 cells at 1 uM after 48 hrs by MTT assay relative to control. The class given is cell-based, BJ. The essentials:
as §1

Data set [4] can be described thus: Cytotoxicity against human TERT immortalized BJ1 cells at 100 uM after 48 hrs by MTT assay relative to control. The class given is cell-based, BJ. The essentials:
as §1

Data set [5] is described as follows: Cytotoxicity against human H1299 cells at 100 uM after 48 hrs by MTT assay realtive to control. The class given is functional. To be noted: NCI-H1299, 48 h. The essentials: (§2)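 H1299 non-small-cell lung cells were kept in RPMI 1640 with 10% FBS and penicillin/streptomycin at 37 °C under 5% CO2. About 2 × 10^3 cells per well were pre-incubated for 24 h. Compound was added from freshly made DMSO solution diluted in complete medium and left for 48 h. MTT was then added for 4 h at 37 °C, followed by 20% SDS/50% DMF lysis buffer for 16 h at 37 °C, and absorbance read at 550 nm.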

The target in data set [6] is T1, Telomerase reverse transcriptase. Description: Effect on human TERT expressed in H1299 cells at 1 uM after 24 hrs by SEAP assay relative to control.
Data set [7] has the same target. Put plainly: Effect on human TERT expressed in BJ1 cells at 1 uM after 24 hrs by SEAP assay realtive to control. As to conditions: BJ.
Data set [8] is described as follows: Cell viability of human H1299 cells at 1 uM after 48 hrs by MTT assay relative to control. To be noted: NCI-H1299, 48 h.
Data set [9] is described as follows: Cytotoxicity against human H1299 cells at 10 uM after 48 hrs by MTT assay realtive to control. The class given is functional. To be noted: NCI-H1299, 48 h. The essentials: as §2
Data set [10] concerns the target T1, Telomerase reverse transcriptase. Description: Effect on human TERT expressed in H1299 cells at 100 uM after 24 hrs by SEAP assay relative to control.
Data set [11] shares this target. Description: Effect on human TERT expressed in H1299 cells at 10 uM after 24 hrs by SEAP assay relative to control.
Data set [12] shares this target. Put plainly: Effect on human TERT expressed in BJ1 cells at 10 uM after 24 hrs by SEAP assay relative to control. As to conditions: BJ.

Each structure is given as a SMILES string.

T1 sequence (O14746 whole entry): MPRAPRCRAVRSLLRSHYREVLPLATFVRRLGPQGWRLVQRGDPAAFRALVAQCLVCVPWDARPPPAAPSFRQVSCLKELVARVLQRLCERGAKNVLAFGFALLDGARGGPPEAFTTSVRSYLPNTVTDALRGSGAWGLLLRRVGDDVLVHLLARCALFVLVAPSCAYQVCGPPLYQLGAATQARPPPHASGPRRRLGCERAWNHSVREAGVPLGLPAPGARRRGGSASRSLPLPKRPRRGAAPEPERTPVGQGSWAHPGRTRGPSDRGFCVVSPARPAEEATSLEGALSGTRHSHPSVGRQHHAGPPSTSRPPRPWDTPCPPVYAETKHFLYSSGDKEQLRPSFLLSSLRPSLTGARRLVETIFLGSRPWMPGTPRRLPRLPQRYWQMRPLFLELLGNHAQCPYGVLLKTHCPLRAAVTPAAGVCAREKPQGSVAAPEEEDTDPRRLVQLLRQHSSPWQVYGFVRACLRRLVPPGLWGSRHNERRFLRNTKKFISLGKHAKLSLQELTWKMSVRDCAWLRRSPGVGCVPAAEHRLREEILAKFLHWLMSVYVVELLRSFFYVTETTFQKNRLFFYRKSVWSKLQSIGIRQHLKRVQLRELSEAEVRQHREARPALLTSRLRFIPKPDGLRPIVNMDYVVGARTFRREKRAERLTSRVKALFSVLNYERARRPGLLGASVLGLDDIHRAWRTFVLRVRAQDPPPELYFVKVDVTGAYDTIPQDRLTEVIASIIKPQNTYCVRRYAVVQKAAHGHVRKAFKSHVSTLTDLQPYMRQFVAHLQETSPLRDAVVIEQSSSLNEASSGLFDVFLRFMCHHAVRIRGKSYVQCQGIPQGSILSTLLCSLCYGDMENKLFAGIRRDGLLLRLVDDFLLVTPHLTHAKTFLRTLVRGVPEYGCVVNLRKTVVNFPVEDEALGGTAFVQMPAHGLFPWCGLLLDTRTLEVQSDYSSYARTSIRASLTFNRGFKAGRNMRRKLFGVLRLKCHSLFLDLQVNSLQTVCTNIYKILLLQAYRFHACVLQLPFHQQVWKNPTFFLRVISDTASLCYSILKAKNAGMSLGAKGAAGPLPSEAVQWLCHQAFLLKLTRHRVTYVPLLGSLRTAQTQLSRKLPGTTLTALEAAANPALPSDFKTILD

In the case of `O=C1c2ccc([N+](=O)[O-])cc2C(=O)c2cc([N+](=O)[O-])ccc21`, in data set [1], the viability – broadly, a read-out of living cells in per cent, often relative to untreated cells – at 48 h, 10 µM worked out at 91%. Further, the residual activity (commonly the signal under treatment as a percentage of the control signal) in [2] was determined as 65%; in data set [6], 87%; in [7], 55%; in data set [10] it was 62%; in data set [11], 85%; in data set [12] it was 60%. Moreover, the viability at 48 h, 1 µM in data set [3] was 91%. For the same compound, the viability at 48 h, 100 µM in data set [4] stood at 86%. Besides, in data set [5], the viability at 100 µM came out at 69%. Moreover, the cell viability – broadly, a read-out of living cells in per cent, often relative to untreated cells – at 1 µM in data set [8] came out at 97%. In data set [9], the viability at 10 µM turned out to be 95%.

Turning to `CCCNCC(=O)Nc1ccc2c(c1)C(=O)c1cc(NC(=O)CNCCC)ccc1C2=O`, in data set [1], the viability at 48 h, 10 µM turned out to be 44%. The viability at 48 h, 1 µM in data set [3] worked out at 96%. Moreover, the viability at 48 h, 100 µM in data set [4] worked out at 42%. Further, in data set [5], the viability at 100 µM came out at 14%. The residual activity in [6] came out at 73%; in data set [10], 24%; in data set [11], 44%. Besides, the cell viability at 1 µM in [8] is 89%. Also, the viability at 10 µM in [9] is 54%.

With `O=C(Nc1ccc2c(c1)C(=O)c1cc(NC(=O)c3ccccc3)ccc1C2=O)c1ccccc1`, the viability at 48 h, 10 µM in data set [1] amounted to 85%. In addition, the residual activity in data set [2] amounted to 36%; in data set [6], 104%; in [10], 85%; in [11], 92%; in [12], 72%. In data set [3], the viability at 48 h, 1 µM worked out at 92%. In data set [4], the viability at 48 h, 100 µM came out at 97%. For the same compound, the viability at 100 µM in data set [5] came to 41%. Besides, the cell viability at 1 µM in [8] turned out to be 71%. Further, the viability at 10 µM in data set [9] turned out to be 47%.

For the compound `O=C1c2ccc(NC(=O)C3CCCC3)cc2C(=O)c2cc(NC(=O)C3CCCC3)ccc21`, in data set [1], the viability at 48 h, 10 µM is 68%. In addition, the residual activity in data set [2] worked out at 108%; in data set [6], 83%; in data set [7] it was 137%; in data set [10] it was 85%; in data set [11] it was 87%; in data set [12], 130%. Besides, in [3], the viability at 48 h, 1 µM stood at 77%. Further, in data set [4], the viability at 48 h, 100 µM turned out to be 58%. In [5], the viability at 100 µM came to 42%. Besides, the cell viability at 1 µM in data set [8] came out at 91%. Further, the viability at 10 µM in data set [9] turned out to be 77%.

Take `CCNCC(=O)Nc1ccc2c(c1)C(=O)c1cc(NC(=O)CNCC)ccc1C2=O`: the viability at 48 h, 10 µM in [1] worked out at 56%. The residual activity is 17% in data set [2]; 60% in data set [6]; 90% in [7]; 34% in [10]; 35% in data set [11]; 41% in data set [12]. The viability at 48 h, 1 µM in [3] was 72%. Besides, in data set [4], the viability at 48 h, 100 µM was 37%. Moreover, in data set [5], the viability at 100 µM was determined as 3%. In addition, in data set [8], the cell viability at 1 µM amounted to 52%. In addition, the viability at 10 µM in [9] was found to be 24%.

For the compound `CC(C)CNCC(=O)Nc1ccc2c(c1)C(=O)c1cc(NC(=O)CNCC(C)C)ccc1C2=O`, the viability at 48 h, 10 µM in data set [1] was found to be 37%. Also, the residual activity in data set [2] turned out to be 40%; in data set [6], 73%; in data set [7], 83%; in [10] it was 26%; in data set [11] it was 38%; in data set [12], 44%. In [3], the viability at 48 h, 1 µM was found to be 107%. In addition, the viability at 48 h, 100 µM in data set [4] stood at 39%. Besides, in [5], the viability at 100 µM amounted to 11%. In addition, the cell viability at 1 µM in data set [8] amounted to 108%. The viability at 10 µM in data set [9] was found to be 39%.

In the case of `O=C(CCl)Nc1ccc2c(c1)C(=O)c1cc(NC(=O)CCl)ccc1C2=O`, the viability at 48 h, 10 µM in [1] was found to be 89%. Further, the residual activity stood at 135% in data set [2]; 72% in data set [6]; 36% in [10]; 40% in [11]; 69% in [12]. Moreover, in [3], the viability at 48 h, 1 µM came out at 105%. The viability at 48 h, 100 µM in [4] is 88%. In data set [5], the viability at 100 µM stood at 1%. Further, the cell viability at 1 µM in data set [8] is 58%. Besides, in data set [9], the viability at 10 µM was found to be 5%.

For the compound `CCCC(=O)Nc1ccc2c(c1)C(=O)c1cc(NC(=O)CCC)ccc1C2=O`, in data set [1], the viability at 48 h, 10 µM worked out at 51%. Further, in data set [3], the viability at 48 h, 1 µM is 84%. Also, the viability at 48 h, 100 µM in data set [4] came out at 50%. In addition, in data set [5], the viability at 100 µM is 40%. Besides, the residual activity in [6] is 90%; in [10], 83%; in data set [11] it was 83%. In data set [8], the cell viability at 1 µM was 93%. Besides, the viability at 10 µM in [9] stood at 59%.

For `CN1CCN(CCC(=O)Nc2ccc3c(c2)C(=O)c2cc(NC(=O)CCN4CCN(C)CC4)ccc2C3=O)CC1`, the viability at 48 h, 10 µM in data set [1] was 80%. Besides, the viability at 48 h, 1 µM in data set [3] amounted to 95%. Further, the viability at 48 h, 100 µM in data set [4] was 61%. For the same compound, the viability at 100 µM in data set [5] stood at 39%. In addition, the residual activity in data set [6] amounted to 75%; in data set [10] it was 21%; in data set [11], 52%; in [12] it was 138%. Besides, in data set [8], the cell viability at 1 µM came to 95%. Also, the viability at 10 µM in data set [9] amounted to 80%.

Take `O=C(CCCl)Nc1ccc2c(c1)C(=O)c1cc(NC(=O)CCCl)ccc1C2=O`: in data set [1], the viability at 48 h, 10 µM worked out at 65%. Moreover, the viability at 48 h, 1 µM in [3] stood at 77%. Further, in data set [4], the viability at 48 h, 100 µM was determined as 39%. For the same compound, the viability at 100 µM in [5] came to 29%. Also, the residual activity came out at 94% in [6], 87% in [10] and 94% in data set [11]. For the same compound, the cell viability at 1 µM in [8] was found to be 77%. The viability at 10 µM in data set [9] turned out to be 44%.

Regarding `O=C(CN1CCCC1)Nc1ccc2c(c1)C(=O)c1cc(NC(=O)CN3CCCC3)ccc1C2=O`, the viability at 48 h, 10 µM in data set [1] was determined as 60%. For the same compound, in data set [3], the viability at 48 h, 1 µM stood at 99%. Also, the viability at 48 h, 100 µM in data set [4] amounted to 39%. For the same compound, the viability at 100 µM in data set [5] was found to be 23%. The residual activity in data set [6] was 88%; in data set [10], 30%; in data set [11], 48%. Moreover, the cell viability at 1 µM in data set [8] is 99%. Further, in data set [9], the viability at 10 µM worked out at 52%.

Take `O=C(CN1CCNCC1)Nc1ccc2c(c1)C(=O)c1cc(NC(=O)CN3CCNCC3)ccc1C2=O`: the viability at 48 h, 10 µM in data set [1] was determined as 85%. In addition, the viability at 48 h, 1 µM in [3] came to 88%. Moreover, the viability at 48 h, 100 µM in data set [4] was 76%. Also, in data set [5], the viability at 100 µM is 88%. The residual activity stood at 89% in data set [6], 60% in data set [10] and 72% in [11]. For the same compound, the cell viability at 1 µM in data set [8] is 88%. For the same compound, the viability at 10 µM in data set [9] amounted to 85%.

With `Nc1ccc2c(c1)C(=O)c1cc(N)ccc1C2=O`, the viability at 48 h, 10 µM in data set [1] stood at 83%. Besides, the viability at 48 h, 1 µM in [3] worked out at 95%. Further, in data set [4], the viability at 48 h, 100 µM is 80%. Moreover, in data set [5], the viability at 100 µM amounted to 65%. In addition, the figures for the residual activity in data set [6], in data set [10] and in [11] were 87%, 63% and 75%, respectively. In addition, the cell viability at 1 µM in data set [8] amounted to 90%. For the same compound, the viability at 10 µM in data set [9] worked out at 80%.

Values taken from ChEMBL document CHEMBL1155063 (Bioorg Med Chem, 2008).
